PGC1a acetyl up: raises PGC1a acetylation signal in U2OS cells | AID 651723 | 350,000 compounds, 0.21% hits | U2OS PGC1a acetylation AlphaScreen, overnight | activation, % at 15.6 µM;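 active = every replicate reaching activation of at least 50%, whatever the mean replicate activation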;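 also: hits raise the AlphaScreen acetylation signal above neutral controls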
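Incubation: overnight compound treatment, 37 °C. System: U2OS cells transduced with flag-tagged PGC1a and GCN5 acetyltransferase. Detection: AlphaScreen lysate read. Compound: single-point compound dosing.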
Hep G6PC suppr: hepatocyte G6PC expression change via PGC-1a acetylation activation; shares compounds with PGC1a acetyl up; primary mouse hepatocytes, G6PC mRNA qPCR, forskolin; G6PC suppression (normalized activity, % of positive control; higher = more suppression), % at 26 µM; 240 tested, under 10 active; AID 743463;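 active = dose curves showing G6PC suppression whose half-maximal dose is at most twice the top valid dose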;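 also: G6PC expression relative to GAPDH housekeeping gene as delta delta Ct; 0% = median of neutral control wells and 100% = median of positive control wells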
PCK1 hep suppr: hepatocyte PCK1 expression change via PGC-1a acetylation activation; AID 743465; shares compounds with PGC1a acetyl up; primary mouse hepatocytes, PCK1 mRNA qPCR, forskolin-stimulated; 230 tested, under 10 active; PCK1 expression decrease, unspecified at 26 µM;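 active = compounds lowering PCK1 expression whose fitted half-maximal concentration is at most twice the top tested dose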;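 also: values are delta delta Ct of PCK1 relative to GAPDH; higher delta delta Ct means lower PCK1 expression so positive values indicate hits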
PGC1a hep suppr: PGC-1a acetylation activator altering hepatocyte PGC-1a expression | shares compounds with PGC1a acetyl up | primary mouse hepatocytes, PGC-1a mRNA qPCR, forskolin; top dose 26 µM | max activity (PGC-1a expression decrease), % | 240 tested, under 10 active;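 active = compound lowering PGC-1a expression with fitted half-maximal concentration at most twice its top tested dose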;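 also: 0% = neutral control wells median and 100% = positive control wells median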
Numbers without * were called inactive; i = inactive; [ ] = dose if it differs, or a comment. A selection follows.

SMILES | PGC1a acetyl up | others
CCOc1ccccc1N=C1SCCCN1C | -97
CC(C)(O)/C=C/C(=O)[C@](C)(O)C1[C@H](O)C[C@@]2(C)C3CC=C4C(C[C@H](O)[C@@H](O)C4(C)C)[C@]3(C)C(=O)C[C@]12C (stereo not given in full) | -65
C[C@H]1CCC/C=C/[C@@H]2C[C@H](O)C[C@H]2[C@@H](O)/C=C/C(=O)O1 | -37
CCN(CC)c1ccc(N=Cc2c(O)n(-c3ccc(OC)cc3)c(=O)[nH]c2=O)cc1 | -46
O=C1CSC2N1CCNC21CCCCC1 (stereo not given) | -42
NC1C2CN3CCN(C2)CC1(c1ccccc1)C3 (stereo not given) | -52
C=C1C(=O)O[C@@H]2C[C@@H](C)[C@H]3C=CC(=O)[C@]3(O)C[C@@H]12 | 79*
Cc1ccc(N2C(=O)NC(=O)/C(=C/c3ccoc3)C2=O)cc1 | -50
N#Cc1ccccc1NC(=O)CN1CC=C(c2ccccc2)CC1 | -47
O=C1CN=C(c2ccccc2)c2cc([N+](=O)[O-])ccc2N1 | -46
CCC1(CC)C(=O)C=CNC1=O | -56
COCCCn1c(N)c(C(=O)Nc2ccccc2)c2nc3ccccc3nc21 | 51*
C=C1C(=O)OC2CC3(C)OC3CCC(C)=CC(OC(C)=O)C12 (stereo not given) | 118*
c1ccc2c(N3CCNCC3)cccc2c1 | -49
c1cc(CNCCc2ccc3c(c2)OCO3)ccn1 | -46
Cc1ccc(OC(=O)N(C)C[C@H]2OCc3ccccc3-c3c(n(C)c4ccccc34)C(=O)N([C@@H](C)CO)C[C@H]2C)cc1 | 82* | Hep G6PC suppr=109[23.5 µM];PCK1 hep suppr=84[23.5 µM];PGC1a hep suppr=104
COc1ccc(-n2c(O)c(C=NCCCn3ccnc3)c(=O)[nH]c2=O)cc1 | 68*
CCOC(=O)CNC(=O)N1Cc2ccc(Br)cc2-n2nncc2C1 | -41
O=C1/C(=C/c2ccccc2)C[C@@]2(O)[C@H]3Cc4ccc(O)c5c4[C@@]2(CCN3CC2CC2)C1O5 (stereo not given in full) | -45
CC1=CC(=O)C2=C(C)C[C@H](O)[C@@H]3[C@H](OC(=O)[C@H]3C)[C@@H]12 | -53
O=c1c2ccccc2nc(/C=C/c2ccc([N+](=O)[O-])o2)n1-c1ccc(O)cc1 | 144*
COc1ccc(C(c2nnnn2C2CCCCC2)N2CCC3(CC2)C(=O)NCN3c2ccccc2)cc1 (stereo not given) | 120*
Cn1ncnc2c(=O)n(C)c(=O)nc1-2 | -100
CC1=CC(=C2C(=O)NC(=S)NC2=O)C=C(C(F)(F)F)N1Cc1ccccc1 | -88
CN1C2CCC1/C(=C/c1ccccn1)C(=O)/C2=C\c1ccccn1 | -78
SMILES | PGC1a acetyl up | others
CNC(=O)c1cccn(Cc2ccc(C(F)(F)F)cc2)c1=O | 68*
CCOc1ccccc1CNCCc1ccc2c(c1)OCO2 | -40
CC(C)Oc1cccnc1N(C)C1CCN(Cc2ccccc2)CC1 | -59
C=C1C(=O)OC2CC3(C)OC3C3OC3C3=CC(OC3=O)C12 (stereo not given) | 85*
O=[N+]([O-])c1ccc(N2CCOCC2)c2c1no[n+]2[O-] | -84
C[C@H]1C[C@@H](C)C(=O)[C@@H]([C@H](O)CC2CC(=O)NC(=O)C2)C1 | -68
O=C1NC2C(=CC(O)C(O)C2O)c2cc3c(c(O)c21)OCO3 (stereo not given) | -63
CC(=O)OC1CC(OC2C(O)CC(OC3C(O)CC(OC4CCC5(C)C(CCC6C5CCC5(C)C(C7=CC(=O)OC7)C(O)CC65O)C4)OC3C)OC2C)OC(C)C1OC1OC(CO)C(O)C(O)C1O (stereo not given) | -42
Cc1cccc(C)c1-n1nnnc1C(c1ccccc1OC(F)(F)F)N1CCC(n2c(=O)[nH]c3ccccc32)CC1 (stereo not given) | 61* | Hep G6PC suppr=i;PCK1 hep suppr=1187;PGC1a hep suppr=136
CCc1ccc(N2C(=O)NC(=O)/C(=C\C=C\c3ccco3)C2=O)cc1 | 114*
O=C1NC2C(=CC(O)C(O)C2O)c2cc3c(cc21)OCO3 (stereo not given) | -85
CNCC(=O)c1ccc(O)c(O)c1 | -55

From PubChem BioAssay
